Screening results (PubChem)
Hits are enriched below; roughly 4.6% of the tested compounds scored in any of these assays.
CHO parental Ca – signal in parental CHO cells, OX1R antagonist counter-screen. parental CHO-K1, ATP-induced calcium, Fluo-8 fluorescence. inhibition, % at 5.6 µM. hit rate 0.63% among 330,000. AID 463079;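 active means inhibition above that plate's mean sample inhibition plus 3 SD, cut at about 26% in these data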
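Assay system – parental CHO cells · Reagent – ATP stimulus · Detection – intracellular calcium via Fluo-8 no-wash fluorescent dye · Evaluation – percent inhibition of ATP-evoked calcium rise, normalized to controls · Controls – ATP wells versus no-ATP DMSO wells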
TAAR1 ag – human TAAR1 agonism | Q96RJ0 | CHO RD-HGA16 TAAR1, Fluo-8 calcium fluorescence; vehicle wells 0%, saturating PEA agonist 100% | activation, % at 3 µM | hit rate 0.99% among 360,000;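 active means activation above the mean activation of all test compounds in the run plus 3 SD, cut at about 38% in these data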
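Test system: RD-HGA16 (CHO) cells co-expressing Gα16 and hTAAR1 / Benchmarks: DMSO vehicle as 0%, PEA at EC100 as 100% / Repeats: no replicates (n 1) / Measure: % activation from peak over basal fluorescence ratio, DMSO-to-PEA scaled / Timing: 17-24 h plating, Fluo-8 75 min 37 °C, 30 min RT / Technique: kinetic Fluo-8 calcium fluorescence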
TAAR1 antag – antagonists of human TAAR1; inhibition, % at 3 µM; hit rate 1.5% among 360,000; AID 624466; CHO RD-HGA16 TAAR1, Fluo-8 calcium fluorescence, antagonist;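 active means inhibition above a per-plate cutoff, the mean inhibition of test compounds on that plate plus 3 SD, cut at about 49% in these data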
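System: CHO RD-HGA16 cells bearing hTAAR1. Reagent: EC80 β-phenethylamine stimulus. Schedule: seeding 17-24 h prior, 75-min 37 °C, 30-min RT dye loading. Signal: Fluo-8 intracellular calcium dye fluorescence, real-time kinetic reads. Read-out: % inhibition from peak post-agonist over basal fluorescence ratio. Benchmarks: vehicle wells and EC80 agonist wells. Replicates: n of 1.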
OX1R antag-1 – antagonists of human orexin 1 receptor (OX1R) | O43613 | OX1R-expressing cells, FRET antagonist read-out | inhibition, % at 6.6 µM | hit rate 1.8% among 330,000; in the data active means inhibition mostly above about 38%, no sharp cut-off; inactive means mostly below about 40%
GPR7 antag – antagonists of human GPR7 (neuropeptides B/W receptor 1) | P48145 | GPR7-expressing cells, fluorescence antagonist assay | inhibition, % at 4.4 µM | hit rate 1.1% among 290,000 | AID 1861; in the data active means inhibition above about 16%, passing the limit was not always enough;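 further: cells stimulated with the agonist NPW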
Target sequence (P48145 whole entry, looked up): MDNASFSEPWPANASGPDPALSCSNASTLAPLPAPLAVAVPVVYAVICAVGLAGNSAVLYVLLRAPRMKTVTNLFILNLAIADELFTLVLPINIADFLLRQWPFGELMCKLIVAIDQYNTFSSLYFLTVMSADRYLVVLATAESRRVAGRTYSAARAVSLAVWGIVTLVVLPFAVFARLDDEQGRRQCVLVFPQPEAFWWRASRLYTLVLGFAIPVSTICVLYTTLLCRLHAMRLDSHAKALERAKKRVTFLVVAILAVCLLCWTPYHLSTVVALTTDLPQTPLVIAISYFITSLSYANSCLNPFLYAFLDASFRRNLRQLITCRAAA
OX1R antag-2 – human HCRTR1 antagonism | O43613 | CHO/OX1R cells, Fluo-8 calcium fluorescence, orexin A | inhibition, % at 5 µM | hit rate 0.43% among 330,000 | AID 434989;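 active means inhibition above its plate's threshold, mean inhibition of all tested compounds on the plate plus 3 SD, cut at about 37% in these data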
GPR7 antag cf – confirmation of human GPR7 antagonists; hit rate 52% among 2,400; shares compounds with GPR7 antag; GPR7-expressing cells, calcium fluorescence antagonist mode; inhibition, % at 4.4 µM; in the data active means inhibition above about 24%;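 further: stimulated with the GPR7 agonist NPW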
MCHR1 antagonist – MCHR1 (human) antagonism in GPR7 counter-screen | shares compounds with GPR7 antag | AID 2148 | MCHR1-expressing cells, fluorescence antagonist assay | inhibition, % at 4.4 µM | hit rate 62% among 2,400; in the data active means inhibition above about 22%
TAAR1 ag confirm – human TAAR1 agonism, confirmed; AID 651783; activation, % at 3 µM; shares compounds with TAAR1 ag; CHO RD-HGA16 TAAR1, Fluo-8 calcium fluorescence; scaled: DMSO 0%, maximal phenethylamine 100%; hit rate 82% among 2,400;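 active means activation above a cutoff set at the run's mean compound activation plus 3 SD, cut at about 39% in these data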
Ga16 ag counter – counter-screen for TAAR1 agonists: nonselective agonists in parental cells. shares compounds with TAAR1 ag. CHO-Ga16 parental, Fluo-8 calcium fluorescence; normalized to maximal ATP response, DMSO zero. activation, % at 3 µM. hit rate 50% among 2,400;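 active means activation above the run cutoff, the mean activation over all tested wells plus 3 SD, cut at about 12% in these data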
TAAR1 desensitize – counter-screen for human TAAR1 agonists: agonists that desensitize TAAR1. shares compounds with TAAR1 ag. CHO RD-HGA16 hTAAR1, Fluo-8 calcium, beta-PEA response inhibition. inhibition, % at 3 µM. hit rate 46% among 2,400. AID 651951;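 active means inhibition above the run cutoff, the mean inhibition of all test compounds plus 3 SD, cut at about 49% in these data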;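 further: beta-PEA stimulus applied at its EC80; loss of beta-PEA calcium signal after compound pretreatment read as receptor desensitization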
Ga16 antag count – nonselective Ga16 antagonist in TAAR1 agonist counter-screen | shares compounds with TAAR1 ag | CHO-Ga16 ATP-induced calcium, Fluo-8 fluorescence | inhibition, % at 3 µM | hit rate 39% among 2,400;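 active means inhibition above the plate's mean compound inhibition plus 3 SD, computed per plate, cut at about 22% in these data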
A number is an active result; - = inactive; . = no result given.

SMILES | CHO parental Ca | TAAR1 ag | TAAR1 antag | OX1R antag-1 | GPR7 antag | OX1R antag-2 | GPR7 antag cf | MCHR1 antagonist | TAAR1 ag confirm | Ga16 ag counter | TAAR1 desensitize | Ga16 antag count
Cc1ccccc1OCc1n(CC(=O)OC2CC(C)CCC2C(C)C)c2ccccc2[n+]1C (configuration not stated) | 33 | 47 | - | - | 42 | 46 | 61 | 92 | 87 | 23 | 87 | 48
C=CCn1c(O)c(C2=c3ccccc3=NC2=O)c2ccccc21 | - | 64 | - | - | 38 | - | 46 | 86 | 63 | 38 | 68 | 52
O=C(Nc1ccccc1)Nc1ccno1 | - | 48 | - | - | 27 | - | - | - | 87 | - | 67 | -
COC(=O)C(NC(=O)c1ccccc1Cl)(Nc1ncc(S(=O)(=O)c2ccc([N+](=O)[O-])cc2)s1)C(F)(F)F (configuration not stated) | - | 88 | - | - | 34 | - | 56 | 43 | 57 | 27 | - | 29
CC(C)c1ccc(CNC(=O)C(=O)Nc2nccs2)cc1 | - | - | - | - | - | - | . | . | . | . | . | .
CC(C)Cc1ccc(C(C)C(=O)Nc2nccs2)cc1 (configuration not stated) | 43 | 105 | 74 | - | 63 | 49 | 78 | 78 | 103 | 50 | 81 | 50
N=c1c2c(-c3ccccc3)c(-c3ccccc3)n(Cc3ccco3)c2ncn1Cc1ccco1 | - | 86 | - | - | 37 | - | 79 | 100 | 91 | 54 | 75 | 37
O=C1CCCN2N=C(SCC(=O)Nc3cccc(Cl)c3)SC2=N1 | - | - | - | - | - | - | . | . | . | . | . | .
Cc1cc(C)nc(/N=C(\N)Nc2cccc(OCc3ccccc3)c2)n1 | 40 | 124 | 107 | - | 97 | 73 | 91 | 105 | 112 | 83 | 106 | 90
Nc1c(C(=O)NCc2ccc3c(c2)OCO3)nnn1Cc1ccc(Br)cc1 | - | 65 | - | - | 24 | - | 27 | - | 102 | 46 | 76 | 38
Cc1noc(C)c1COC(=O)c1ccc2c(c1)OCO2 | - | - | - | - | - | - | . | . | . | . | . | .
COCOCCn1cc(CN2CCS(=O)(=O)N(Cc3ccc(-c4ccc(Cl)cc4)cc3)C(CC(C)C)C2=O)nn1 (configuration not stated) | . | - | - | . | . | . | . | . | . | . | . | .
CC(NC(=O)Nc1cccc(Cl)c1)C(c1cccs1)N1CCCC1 (configuration not stated) | - | - | - | - | - | - | . | . | . | . | . | .
COc1ccc(C(=O)NC2CC2)cc1OC1CCN(Cc2ccc(F)cc2)CC1 | . | - | - | . | - | . | . | . | . | . | . | .
CCOCCCNC(=O)C(c1ccc(OC)cc1)N(Cc1ccc2c(c1)OCO2)C(=O)c1ccccn1 (configuration not stated) | - | - | - | - | - | - | . | . | . | . | . | .
Cc1cc(C)c(OCC(=O)Nc2ccccc2N2CCOCC2)c(C)c1 | 41 | 61 | 55 | - | 26 | 44 | 59 | 70 | 43 | 34 | 56 | 52
CCOC(=O)N1CCN(C(=O)C[C@@H]2C[C@@]3(C(=O)OCC)CCCC=C3N(Cc3ccco3)C2=O)CC1 | . | - | - | . | . | . | . | . | . | . | . | .
